Measured values: article PMC8603004 (EFSA Journal, 2021)
Where “and” joins values, the source holds several entries; their conditions need not be identical. Identical values can stand only once.

Tests used:
[1] = ADME of 14C‐3‐NOP following single or multiple oral administration; format: in vivo, rat; settings: for Radioactivity in plasma 48 h after the last dose: 50 mg/kg bw for five days
[2] = tested on: Salmonella Typhimurium strains TA98, TA100, TA102, TA1535 and TA1537; test: Ames microsuspension test; format: cell-based; settings: 1.6 to 500 μg/plate, with and without metabolic activation
ruminal microorganisms = test: In vitro ruminal fermentation; settings: 3‐NOP added to the feed at different concentrations, three studies
How it was run: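 Rumen fermentation was simulated in a chemostat (RUSITEC) as continuous culture of ruminal microorganisms. Each of three studies included a control without additive and one or more groups with test compound added to the feed at differing concentrations.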

[3] = Second goat experiment, pre‐dosed 5 days; format: in vivo, lactating goat
[4] = Incubation of 14C‐3‐NOP in liver fractions; format: in vitro ADME; settings: Sprague-Dawley, rat, liver cytosol
How it was run: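 14C-labelled test compound was incubated with or without NAD+ in liver S9, cytosol and microsomes from Sprague–Dawley rat, Wistar Han rat, Beagle dog and human. Aliquots were taken at several time points and the proteins precipitated. Supernatants were analysed by liquid scintillation counting and radio-HPLC, and half-life was derived from the time course.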

[5] = tested on: New Zealand White rabbits; test: Prenatal developmental toxicity study; settings: rabbit, in vivo
[6] = tested on: Syrian hamster embryo cells; test: Cell transformation assay; format: cell-based; settings: 500 to 2,500 μg/mL, 7 days
How it was run: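 GLP in vitro transformation assay in Syrian hamster embryo cells, following the OECD draft proposal (2012). The test compound was given as a continuous 7-day treatment at six concentrations from 500 to 2,500 μg/mL, chosen from a dose-range finding test. The frequency of morphologically transformed colonies was scored against positive and vehicle controls.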

Beagle dogs = test: 90‐day oral gavage study; format: in vivo
[7] = Mass balance with volatile trapping and tissue distribution study; format: in vivo, male Wistar rats
How it was run: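 Mass balance under OECD TG 417 in male Wistar rats given a single oral dose of 500 mg/kg bw 14C-labelled test compound. Rats were housed individually in air-tight glass metabolism cages. Volatiles were adsorbed in trapping solutions over 0–8 h and 8–24 h, and urine and faeces were collected over 0–24 h. Tissues, carcass and GI contents were taken at 24 h and results expressed as % of dose.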

CByB6F1 Hybrid mice = test: 28‐day oral gavage study with toxicokinetic evaluation of NOPA; format: in vivo
[8] = tested on: Holstein Friesian dairy cows; test: Dose‐range finding study in dairy cows; format: in vivo; settings: group 10× (16 g 3‐NOP/day, 800 mg/kg complete feed) compared to the control
[9] = single 50 mg/kg bw, males, 48 h
[10] = trial iii, 500 mg/kg bw, 1 h, females
[11] = trial iii, 500 mg/kg bw, 1 h, males
[12] = trial iv, 5 x 50 mg/kg bw, 48 h after last administration, females
[13] = trial iv, 5 x 50 mg/kg bw, 48 h after last dose, males
[14] = 3.28 mg/kg bw per day, two days labelled
[15] = males, 700 mg/kg bw per day (control 0/10)

For `O=[N+]([O-])OCCCO` [3‐NOP, propan‐1,3‐diol‐mononitrate], the “Parent compound in the stomach and caecum” value ([1]; 500 mg/kg, 1 h, females) was 70 % of administered dose, the “Parent compound in the stomach and caecum” value ([1]; 500 mg/kg, 1 h, males) was 83 % of administered dose and the “Parent compound in the liver” value ([1]; 500 mg/kg, 1 h, two values given, sexes not named) was 3.5 % of TRR. For the same compound, the “Total mean recovery of administered radioactivity” value ([1]; single 50 mg/kg bw, females) was 91.1%, the “Urinary excretion, mean” value ([1]; single 50 mg/kg bw, females) was 4.8% and the “Mean radioactivity in plasma 48 h after dosing” value (“Mean radioactivity” below) ([1]; single 50 mg/kg bw, females, 50 mg/kg) was 4.2 μg 3‐NOP‐eq/mL and 4.22 μg 3‐NOP‐eq/mL. For the same compound, the “Total mean recovery of administered radioactivity” value ([1]; single 50 mg/kg bw, males) was 95.9%, the “Urinary excretion, mean” value ([1]; single 50 mg/kg bw, males) was 6.3% and the “Administered radioactivity recovered in expired air” value ([1]; single 50 mg/kg bw, males and females) was “about 80%”. For the same compound, the “Mean concentration of TR in adrenals” value [1, 9] was 19.5 μg 3‐NOP‐eq/g, the “Mean concentration of TR in bone marrow” value [1, 9] was 14.3 μg 3‐NOP‐eq/g and the “Mean concentration of TR in kidneys” value [1, 9] was 10.9 μg 3‐NOP‐eq/g. The “Mean concentration of TR in liver” value [1, 9] was 12.6 μg 3‐NOP‐eq/g, the “Mean radioactivity” value ([1]; single 50 mg/kg bw, males, 50 mg/kg) was 7.0 μg 3‐NOP‐eq/mL and 7.03 μg 3‐NOP‐eq/mL and the “Administered radioactivity recovered in expired air” value ([1]; single 500 mg/kg bw, females) was 61.7%. For the same compound, the “Total mean recovery of administered radioactivity” value ([1]; single 500 mg/kg bw, females) was 85.3%, the “Urinary excretion, mean” value ([1]; single 500 mg/kg bw, females) was 13.1% and the “Mean radioactivity” value ([1]; single 500 mg/kg bw, females, 500 mg/kg) was 34.5 μg 3‐NOP‐eq/mL and 34.47 μg 3‐NOP‐eq/mL. For the same compound, the “Administered radioactivity recovered in expired air” value ([1]; single 500 mg/kg bw, males) was 73.5%, the “Total mean recovery of administered radioactivity” value ([1]; single 500 mg/kg bw, males) was 93.2% and the “Urinary excretion, mean” value ([1]; single 500 mg/kg bw, males) was 11.3%. The “Mean radioactivity” value ([1]; single 500 mg/kg bw, males, 500 mg/kg) was 51.9 μg 3‐NOP‐eq/mL and 51.92 μg 3‐NOP‐eq/mL, the “Mean concentration of TR in plasma” value ([1]; trial iii, 500 mg/kg bw, 15 min, females) was 477 μg 3‐NOP‐eq/mL and the “Mean concentration of TR in plasma” value ([1]; trial iii, 500 mg/kg bw, 15 min, males) was 396 μg 3‐NOP‐eq/mL. The “Mean concentration of TR in plasma” value ([1]; trial iii, 500 mg/kg bw, 45 min, females) was 629 μg 3‐NOP‐eq/mL, the “Mean concentration of TR in plasma” value ([1]; trial iii, 500 mg/kg bw, 45 min, males) was 512 μg 3‐NOP‐eq/mL and the “Mean concentration of TR in plasma” value [1, 10] was 583 μg 3‐NOP‐eq/mL. The TR in kidneys [1, 10] was 865 μg 3‐NOP‐eq/g, the TR in liver [1, 10] was 622 μg 3‐NOP‐eq/g and the “Mean TR in kidneys” value [1, 11] was 636 μg 3‐NOP‐eq/g. The “Mean TR in liver” value [1, 11] was 655 μg 3‐NOP‐eq/g, the “Mean TR in lungs” value [1, 11] was 494 μg 3‐NOP‐eq/g and the “Mean TR in pancreas” value [1, 11] was 471 μg 3‐NOP‐eq/g. The “Mean concentration of TR in plasma” value [1, 11] was 467 μg 3‐NOP‐eq/mL, the “Time of TR max in plasma” value ([1]; trial iii, 500 mg/kg bw, all animals) was 45 min and the “Radioactivity in plasma 48 h after the last dose” value ([1]; trial iv, females) was 11.7 μg 3‐NOP‐eq/mL. The “Radioactivity in plasma 48 h after the last dose” value ([1]; trial iv, males) was 14.4 μg 3‐NOP‐eq/mL, the TR in adrenals [1, 12] was 57.0 μg 3‐NOP‐eq and the “TR in bone marrow” value [1, 12] was 21.3 μg 3‐NOP‐eq/g. The TR in kidneys [1, 12] was 30.0 μg 3‐NOP‐eq, the TR in liver [1, 12] was 32.3 μg 3‐NOP‐eq and the TR in lungs [1, 12] was 20.7 μg 3‐NOP‐eq/g. For the same compound, the TR in ovaries [1, 12] was 35.7 μg 3‐NOP‐eq, the TR in pancreas [1, 12] was 21.6 μg 3‐NOP‐eq/g and the “TR in renal fat” value [1, 12] was 34.1 μg 3‐NOP‐eq. For the same compound, the TR in spleen [1, 12] was 20.1 μg 3‐NOP‐eq/g, the TR in thymus [1, 12] was 24.7 μg 3‐NOP‐eq/g and the TR in adrenals [1, 13] was 51.2 μg 3‐NOP‐eq/g. The “TR in bone marrow” value [1, 13] was 34.1 μg 3‐NOP‐eq/g, the TR in epididymis [1, 13] was 18.2 μg 3‐NOP‐eq/g and the TR in kidneys [1, 13] was 34.8 μg 3‐NOP‐eq/g. The TR in liver [1, 13] was 34.9 μg 3‐NOP‐eq/g, the TR in lungs [1, 13] was 18.7 μg 3‐NOP‐eq/g and the TR in pancreas [1, 13] was 20.0 μg 3‐NOP‐eq/g. The TR in prostate [1, 13] was 24.6 μg 3‐NOP‐eq/g, the TR in spleen [1, 13] was 22.9 μg 3‐NOP‐eq/g and the TR in thymus [1, 13] was 28.5 μg 3‐NOP‐eq/g. For the same compound, the “Mean cumulative excretion via the expired air” value ([1]; trial iv, 48 h after the last dose) was “about 70 % of the total administered radioactivity”, the Radioactivity in carcass ([1]; trial iv, females) was 3.6% and the “Total mean recovery of the administered radioactivity” value ([1]; trial iv, females) was 83.1%. For the same compound, the Radioactivity in carcass ([1]; trial iv, males) was 3.5%, the “Total mean recovery of the administered radioactivity” value ([1]; trial iv, males) was 86.4% and the Revertant colonies [2] was “No significant increase in the mean number of revertant colonies”. For the same compound, the “Methane output in vitro” value (ruminal microorganisms) was “reduces methane output significantly”, the “Radioactivity excreted via faeces” value [3, 14] was 0.71 % of radioactivity totally app and the “Radioactivity excreted via milk” value [3, 14] was 4.48 % of radioactivity totally app. For the same compound, the “Radioactivity excreted via urine” value [3, 14] was 1.97 % of radioactivity totally app, the “Radioactivity in the intestinal tract content” value [3, 14] was 14.87 % of radioactivity totally app and the “Radioactivity remaining in the total edible tissues” value [3, 14] was 8.99 % of radioactivity totally app. For the same compound, the Total radioactivity excreted [3, 14] was 7.18%, the “Total recovery at sacrifice” value [3, 14] was 31.04% and the “Radioactive residues in plasma” value ([3]; 0.5 h after the first administration) was 2.31 mg 3‐NOP‐equivalents/kg. For the same compound, the “Plasma radioactivity associated with the plasma protein fraction” value ([3]; 0.5 h post‐dose) was 4.4%, the “Radioactivity in the aqueous phase of plasma” value ([3]; 0.5 h post‐dose) was 95.6% and the “Plasma radioactivity associated with the plasma protein fraction” value ([3]; 24 h post‐dose) was 89.4%. For the same compound, the “Radioactivity in the aqueous phase of plasma” value ([3]; 24 h post‐dose) was 10.6%, the “Nitrate esters in the aqueous phase of plasma, not detectable (LOD)” value ([3]; LOD ≤ 0.07) was under 0.07 mg/kg and the “Nitrate esters in the aqueous milk fraction, not detectable (LOD)” value ([3]; LOD ≤ 0.21) was under 0.21 mg/kg. The “Radioactive residues in plasma” value ([3]; at sacrifice) was 1.6 mg 3‐NOP‐equivalents/kg, the half-life [4] was 42 min and the “NOAEL for maternal and developmental toxicity” value [5] was “at least 450 mg/kg bw per day”. For the same compound, the Morphologically transformed colonies [6] was “No significant increase in the frequency of morphologically transformed colonies”, the NOAEL (Beagle dogs; females, severe clinical signs in one female) was 100 mg 3‐NOP/kg bw per day and the NOAEL (Beagle dogs; males) was 300 mg 3‐NOP/kg bw per day. The Radioactivity exhaled ([7]; 0 to 8 h post‐dose) was 64.3%, the “Dose recovered in faeces” value ([7]; 0 to 24 h) was 1.2 % of the dose and the “Dose recovered in urine” value ([7]; 0 to 24 h) was 9.8 % of the dose. For the same compound, the Radioactivity exhaled ([7]; 8 to 24 h post‐dose) was 13.0%, the “Dose in the gastrointestinal tract content” value ([7]; 24 h) was 0.5 % of the dose and the “Dose remaining in the tissues and carcass” value ([7]; 24 h) was 7.7 % of the dose. For the same compound, the “Overall recovery of radioactivity” value ([7]; 24 h) was 99.3%, the “Dose recovered from the volatile traps (almost all as 14CO2)” value ([7]; 24 h after single oral 500 mg/kg bw) was 77.4 % of the dose and the “Mean concentration of radioactive compounds in blood” value ([7]; 24 h post‐dose) was 48.7 μg 3‐NOP‐eq/g. The “Radioactivity concentration in adrenal glands” value ([7]; 24 h post‐dose) was 159.3 μg 3‐NOP‐eq/g, the “Radioactivity concentration in brain” value ([7]; 24 h post‐dose) was 24.8 μg 3‐NOP‐eq/g and the “Radioactivity concentration in fat” value ([7]; 24 h post‐dose) was 58.9 μg 3‐NOP‐eq/g. For the same compound, the “Radioactivity concentration in kidney” value ([7]; 24 h post‐dose) was 118.4 μg 3‐NOP‐eq/g, the “Radioactivity concentration in liver” value ([7]; 24 h post‐dose) was 184.5 μg 3‐NOP‐eq/g and the “Radioactivity concentration in muscle” value ([7]; 24 h post‐dose) was 42.4 μg 3‐NOP‐eq/g. For the same compound, the “Reduction in mean overall food consumption” value (CByB6F1 Hybrid mice; 700 mg/kg bw per day, vs control) was 6%, the NOAEL (CByB6F1 Hybrid mice; blood biochemical changes at 300 mg/kg bw per day) was 100 mg 3‐NOP/kg bw per day and the “Decrease of absolute thymus weight” value (CByB6F1 Hybrid mice; males, 700 mg/kg bw per day) was 22%. For the same compound, the “Decrease of relative thymus weight” value (CByB6F1 Hybrid mice; males, 700 mg/kg bw per day) was 23%, the “Incidence of mild inflammation of the eye striated muscle” value (CByB6F1 Hybrid mice; [15]) was 4/10 and the “Incidence of minimal to mild adrenal cortical vacuolation” value (CByB6F1 Hybrid mice; [15]) was 4/10. For the same compound, the Feed intake [8] was “significantly (p < 0.05) reduced”.
